“Also recorded” adds a separate entry of the source.
Legend:
[1] = system: patients with relapsed/refractory MM; assay: Safety: treatment-related adverse events; format: in vivo, human
How it was run: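 Safety population was all patients receiving ≥1 dose. AEs were graded by CTCAE v4.0; treatment-related meant possibly, probably or definitely drug-related per investigator. Vital signs, vision, peripheral neuropathy, haematology and chemistry were checked at screening, on days 1, 4, 8, 11 and 16–18 of each cycle, at end of treatment and at 30-day follow-up. Phase I screening included slit-lamp retinal examination.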

[2] = Plasma pharmacokinetics of KW-2478 in phase I, cycle 1; format: in vivo, human
[3] = system: patients with relapsed/refractory MM; assay: Phase I dose escalation; format: in vivo, human; conditions: days 1, 4, 8, 11 every 3 weeks, up to KW-2478 175 mg m^−2 plus BTZ 1.3 mg m^−2
How it was run: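 DLT window was cycle 1, graded by CTCAE v4.0. DLT was related non-haematologic grade ≥3 toxicity (controllable GI events excepted) or grade 4 haematologic toxicity (neutropenia ≤5 days excepted).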

[4] = system: MM models; conditions: cited from earlier work
[5] = system: patients with advanced, relapsed/refractory B-cell malignancies (predominantly with MM); conditions: ref Yong et al, 2016, cited from earlier work
[6] = system: relapsed/refractory multiple myeloma; format: in vivo, human; conditions: comparison with historical single-agent BTZ
How it was run: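 Response graded by IMWG criteria, with minimal response added per ASH-FDA panel. Assessed in evaluable phase II patients plus phase I patients at RP2D (KW-2478 175 mg m−2 i.v. over 1 h, 30 min after BTZ 1.3 mg m−2 bolus, days 1, 4, 8, 11 of 21-day cycles). Duration of response ran from first CR/PR/MR to PD or death. PFS ran from treatment day 1 to PD or death. Both by Kaplan–Meier.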

[7] = system: relapsed and/or refractory MM; conditions: ref Richardson et al, cited from earlier work
[8] = large-scale phase III trials, 2005, Orlowski et al, 2007

Question: With `CCc1c(O)cc(O)c(C(=O)c2ccc(OCCN3CCOCC3)c(OC)c2)c1CC(=O)N(CCOC)CCOC` [KW-2478] as the molecule, how does the Ocular safety ([1]; in combination with BTZ) read?
Answer: The Ocular safety was “did not raise any ocular safety concerns”.

Question: What about the “Effect on toxicity of BTZ in the combination regimen” value ([1]; in vivo) of the same molecule?
Answer: The value was “did not enhance the toxicity of BTZ”.

Question: What about the “Mean CL, range” value ([2]; 130 mg m^−2 dose) of the same molecule?
Answer: The value was 25.9 to 33.3 L/h.

Question: And the “Mean CL, range” value ([2]; 175 mg m^−2 dose)?
Answer: The value was 32.2 to 62.0 L/h.

Question: What about the “Effect of increase in BTZ dose on KW-2478 pharmacokinetics” value ([2]; co-administered BTZ 1 vs 1.3 mg m^−2) of the same molecule?
Answer: The value was “did not affect”.

Question: And the Accumulation ([2]; day 11 vs day 1, cycle 1)?
Answer: Its Accumulation is “Accumulation did not occur”.

Question: What about the “Maximum tolerated dose (MTD)” value [3] of the same molecule?
Answer: The value was “not reached”.

Question: And the Antitumour activity ([4]; KW-2478 alone, ref Nakashima et al, 2010)?
Answer: Its Antitumour activity is “exhibits antitumour activity”.

Question: What about the “Antitumour activity in MM cells in the presence of bone marrow stromal cells” value ([4]; ref Juliger et al, 2008) of the same molecule?
Answer: The value was “retained”.

Question: What about the Single-agent clinical activity [5] of the same molecule?
Answer: Its Single-agent clinical activity is “modest single-agent activity; also recorded: preliminary signs of clinical activity were seen”.

Question: And the Tolerability ([5]; single agent)?
Answer: The Tolerability was “well tolerated”.

Question: What about the “Contribution of KW-2478 to the efficacy of BTZ alone” value [6] of the same molecule?
Answer: The value was “insufficient evidence that KW-2478 added to the efficacy of BTZ alone”.

Question: What does the source list for `CC(C)C[C@H](NC(=O)[C@H](Cc1ccccc1)NC(=O)c1cnccn1)B(O)O` [BTZ, bortezomib]?
Answer: ORR, BTZ alone (reference) ([7]; SUMMIT trial, 2006): 35%; Median PFS, single-agent BTZ [7, 8]: ~6 months; ORR, single-agent BTZ [7, 8]: ~40%

Source: publication PMC5672925 (British Journal of Cancer, 2017)
